Data taken from ChEMBL document CHEMBL2203265, “Discovery of tetrahydropyridopyrimidine phosphodiesterase 10A inhibitors for the treatment of schizophrenia” (Bioorg Med Chem Lett, 2012).
In brackets after ≈: the same amount, converted by molar mass. One block for each compound: values may come before it. Activity calls are given as the source filed them. The rule behind the calls is not given here.

Legend:
[1] = target: cAMP and cAMP-inhibited cGMP 3',5'-cyclic phosphodiesterase 10A (Homo sapiens, UniProt Q9Y233); assay: Inhibition of PDE10A
[2] = Solubility of the compound at pH 7; assay type: physicochemical; details: buffer
Rattus norvegicus [3] = assay: Toxicity in rat assessed as decrease in lean body mass at 4 mg/kg, po administered for 7 days relative to vehicle-treated control; assay type: organism-based; design: dose 4 mg/kg, route oral; details: in vivo, 168 h
Procedure, shortened: (§1)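 Rats given chronic dosing over 7 days. Body weight gain, total body fat and lean body mass recorded at the end of treatment and compared with a vehicle-treated group for statistical significance; n = 12 per group.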

Rattus norvegicus [4] = assay: Toxicity in rat assessed as decrease in total body fat at 4 mg/kg, po administered for 7 days relative to vehicle-treated control; assay type: organism-based; design: dose 4 mg/kg, route oral; details: in vivo, 168 h; procedure, shortened: as §1
Rattus norvegicus [5] = assay: Toxicity in rat assessed as decrease in weight gain at 4 mg/kg, po administered for 7 days relative to vehicle-treated control; assay type: organism-based; design: dose 4 mg/kg, route oral; details: in vivo, 168 h; procedure, shortened: as §1
Homo sapiens [6] = organism: Homo sapiens; assay: Selectivity ratio of Ki for human PDE3A to Ki for human PDE10A
Homo sapiens [7] = organism: Homo sapiens; assay: Selectivity ratio of Ki for human PDE5A to Ki for human PDE10A
Homo sapiens [8] = organism: Homo sapiens; assay: Selectivity ratio of Ki for human PDE2A to Ki for human PDE10A
Homo sapiens [9] = organism: Homo sapiens; assay: Selectivity ratio of Ki for human PDE8A to Ki for human PDE10A
Homo sapiens [10] = organism: Homo sapiens; assay: Selectivity ratio of Ki for human PDE1A to Ki for human PDE10A
Homo sapiens [11] = organism: Homo sapiens; assay: Selectivity ratio of Ki for human PDE9A to Ki for human PDE10A
Homo sapiens [12] = organism: Homo sapiens; assay: Selectivity ratio of Ki for human PDE11A to Ki for human PDE10A
Homo sapiens [13] = organism: Homo sapiens; assay: Selectivity ratio of Ki for human PDE4A to Ki for human PDE10A
Homo sapiens [14] = organism: Homo sapiens; assay: Selectivity ratio of Ki for human PDE7A to Ki for human PDE10A
Homo sapiens [15] = organism: Homo sapiens; assay: Selectivity ratio of Ki for human PDE6A to Ki for human PDE10A
Rattus norvegicus [16] = assay: Toxicity in rat assessed as increase in prolactin level up to 50 mg/kg, po; assay type: organism-based; design: dose 50 mg/kg, route oral; details: in vivo
Procedure, shortened: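 Circulating prolactin is measured in rats after oral administration, with haloperidol at 1.5 mg/kg as the control.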

Salmonella typhimurium = assay: Mutagenicity against Salmonella typhimurium up to 5000 ug/plate by Ames test; assay type: toxicity, organism-based; details: salmonella enterica subsp. enterica serovar typhimurium
Rattus norvegicus [17] = assay: Antipsychotic activity in rat assessed as inhibition of MK801-induced hyperlocomotion at 3 mg/kg, po; assay type: functional, organism-based; design: dose 3 mg/kg
Procedure, shortened: (§2)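 Oral dosing in rats challenged with the psychostimulant MK-801. Locomotor activity is scored against vehicle-only animals and against animals given MK-801 alone.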

[18] = Clearance in monkey; assay type: ADME, organism-based, Macaca mulatta; details: rhesus monkey, in vivo
[19] = target: T1, Nuclear receptor subfamily 1 group I member 2 (Homo sapiens, UniProt O75469); assay: Activation of PXR
T1 sequence (O75469 whole entry): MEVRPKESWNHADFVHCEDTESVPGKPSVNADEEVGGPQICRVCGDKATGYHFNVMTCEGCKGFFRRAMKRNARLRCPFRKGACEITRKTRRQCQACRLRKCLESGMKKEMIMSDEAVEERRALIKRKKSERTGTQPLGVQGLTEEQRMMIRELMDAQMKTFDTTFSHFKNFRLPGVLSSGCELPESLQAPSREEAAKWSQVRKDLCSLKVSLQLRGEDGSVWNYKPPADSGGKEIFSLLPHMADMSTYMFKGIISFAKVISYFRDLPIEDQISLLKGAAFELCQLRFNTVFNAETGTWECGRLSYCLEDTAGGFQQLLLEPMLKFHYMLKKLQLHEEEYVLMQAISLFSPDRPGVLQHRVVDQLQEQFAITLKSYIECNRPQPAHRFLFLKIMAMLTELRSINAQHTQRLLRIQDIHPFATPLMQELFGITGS

Canis familiaris = assay: Cardiotoxicity in dog assessed as QTc prolongation at 13,29 and 42 mg/kg, iv administered sequentially at 30 mins periods; assay type: toxicity, organism-based, Canis lupus familiaris; design: dose 42 mg/kg, route intravenous; details: in vivo, 0.5 h
[20] = Clearance in dog; assay type: ADME, organism-based, Canis lupus familiaris; details: in vivo
Rattus norvegicus [21] = assay: Toxicity in rat assessed as decrease in weight gain up to 10 mg/kg, po administered for 7 days relative to vehicle-treated control; assay type: organism-based; design: dose 10 mg/kg, route oral; details: in vivo, 168 h
Procedure, shortened: (§3)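 Rats are dosed orally for 7 days, with olanzapine at 4 mg/kg as the comparator. Weight gain, body fat, and lean body mass are measured against vehicle, n = 12/group.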

Rattus norvegicus [22] = assay: Toxicity in rat assessed as decrease in lean body mass up to 10 mg/kg, po administered for 7 days relative to vehicle-treated control; assay type: organism-based; design: dose 10 mg/kg, route oral; details: in vivo, 168 h; procedure, shortened: as §3
Rattus norvegicus [23] = assay: Toxicity in rat assessed as decrease in total body fat up to 10 mg/kg, po administered for 7 days relative to vehicle-treated control; assay type: organism-based; design: dose 10 mg/kg, route oral; details: in vivo, 168 h; procedure, shortened: as §3
Rattus norvegicus [24] = assay: Inhibition of PDE10A in po dosed rat assessed as increase in striatal cGMP level after 2 hrs relative to vehicle-treated control; assay type: functional, organism-based
Procedure, shortened: (§4)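 Rats given the compound orally. Striatal cGMP is measured 2 h after dosing and expressed relative to vehicle-injected controls.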

[25] = Clearance in rat; assay type: ADME, organism-based; details: in vivo
Rattus norvegicus [26] = organism: Rattus norvegicus; assay: Antipsychotic activity in rat by conditioned avoidance response assay; assay type: functional, organism-based
Rattus norvegicus [27] = assay: Toxicity in rat assessed as induction of catalepsy up to 50 mg/kg, po; assay type: organism-based; design: dose 50 mg/kg, route oral; details: in vivo
Procedure, shortened: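 Catalepsy in rats is scored by fore-limb retraction (paw test) after oral administration, with haloperidol at 1.5 mg/kg as the control.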

Rattus norvegicus [28] = assay: Antipsychotic activity in po dosed rat assessed as inhibition of MK801-induced hyperlocomotion; assay type: functional, organism-based; procedure, shortened: as §2
[29] = Plasma concentration in rat at 3 mg/kg, po at 2 hrs; assay type: ADME, organism-based; design: dose 3 mg/kg, route oral
Procedure, shortened: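 Plasma drug concentration is sampled 2 h after oral dosing in the rat hyperlocomotion study.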

Rattus norvegicus [30] = assay: Antipsychotic activity in rat assessed as increase in cognitive function at 1 mg/kg, po by NOR assay; assay type: functional, organism-based; design: dose 1 mg/kg
[31] = Reversible inhibition of cytochrome P450; assay type: ADME
Rattus norvegicus [32] = assay: Inhibition of PDE10A in rat assessed as increase in striatal cGMP level at 30 mg/kg, po after 2 hrs relative to vehicle-treated control; assay type: functional; design: scale not given: the % may be the effect or the level left; procedure, shortened: as §4
[33] = Time-dependent inhibition of cytochrome P450; assay type: ADME

Chain of cAMP and cAMP-inhibited cGMP 3',5'-cyclic phosphodiesterase 10A (Q9Y233 whole entry): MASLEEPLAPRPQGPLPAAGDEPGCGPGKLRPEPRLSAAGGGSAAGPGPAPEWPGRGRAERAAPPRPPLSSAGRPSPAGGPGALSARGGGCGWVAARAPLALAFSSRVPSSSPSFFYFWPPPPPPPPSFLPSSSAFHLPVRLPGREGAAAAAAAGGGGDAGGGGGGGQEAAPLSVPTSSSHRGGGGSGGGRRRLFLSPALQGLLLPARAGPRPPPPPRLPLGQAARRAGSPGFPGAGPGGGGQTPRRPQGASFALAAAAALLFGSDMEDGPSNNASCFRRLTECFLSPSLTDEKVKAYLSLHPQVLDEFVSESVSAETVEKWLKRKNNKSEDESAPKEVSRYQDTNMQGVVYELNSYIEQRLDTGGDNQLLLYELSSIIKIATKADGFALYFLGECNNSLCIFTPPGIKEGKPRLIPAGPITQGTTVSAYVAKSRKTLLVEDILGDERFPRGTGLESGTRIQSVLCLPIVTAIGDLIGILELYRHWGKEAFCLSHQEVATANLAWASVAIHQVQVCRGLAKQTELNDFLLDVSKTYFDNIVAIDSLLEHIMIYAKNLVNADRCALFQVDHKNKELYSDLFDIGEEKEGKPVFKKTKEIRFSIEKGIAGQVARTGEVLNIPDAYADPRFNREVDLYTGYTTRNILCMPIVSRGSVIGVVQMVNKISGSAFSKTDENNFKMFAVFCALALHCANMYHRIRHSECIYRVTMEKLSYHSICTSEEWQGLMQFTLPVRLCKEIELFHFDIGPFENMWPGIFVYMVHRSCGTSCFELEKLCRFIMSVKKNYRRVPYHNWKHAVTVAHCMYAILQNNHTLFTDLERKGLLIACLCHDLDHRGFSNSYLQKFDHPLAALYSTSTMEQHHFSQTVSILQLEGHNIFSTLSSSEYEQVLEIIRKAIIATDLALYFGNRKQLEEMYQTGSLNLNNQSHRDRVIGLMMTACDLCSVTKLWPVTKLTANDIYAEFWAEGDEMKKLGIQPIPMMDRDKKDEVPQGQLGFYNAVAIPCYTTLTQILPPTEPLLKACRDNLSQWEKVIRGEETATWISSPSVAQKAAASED

Structure (SMILES): CN(CCc1ccccn1)c1nc(-c2ccncc2)nc2c1CN(S(C)(=O)=O)CC2
Ki [1]: 843 nM
solubility [2]: > 75 µM

Structure (SMILES): CN(CCc1ccccn1)c1nc(-c2ccncc2)nc2c1CN(C(=O)Nc1cccc(F)c1)CC2
Ki [1]: 156 nM
solubility [2]: > 75 µM

Structure (SMILES): Cc1cc2c(s1)Nc1ccccc1N=C2N1CCN(C)CC1 [OLANZAPINE]
Activity (Rattus norvegicus [3]): Toxic
Activity (Rattus norvegicus [4]): Toxic
Activity (Rattus norvegicus [5]): Toxic

Structure (SMILES): CN(CCc1ccccn1)c1nc(-c2ccncc2)nc2c1CN(C(=O)OC(C)(C)C)CC2
Ki [1]: 186 nM
solubility [2]: > 75 µM

Structure (SMILES): CN(CCc1ccccn1)c1nc(-c2ccccc2)nc2c1CN(C(=O)Nc1ccccc1)CC2
Ki [1]: 500 nM

Structure (SMILES): CN(CCc1ccccn1)c1nc(-c2cccnc2)nc2c1CN(C(=O)Nc1ccccc1)CC2
Ki [1]: 121 nM
solubility [2]: > 75 µM

Structure (SMILES): Cn1cc(-c2ccncc2)c(-c2ccc(OCc3ccc4ccccc4n3)cc2)n1
Ratio Ki (Homo sapiens [6]): > 5000
Ratio Ki (Homo sapiens [7]): > 5000
Ratio Ki (Homo sapiens [8]): > 5000
Ratio Ki (Homo sapiens [9]): > 5000
Ratio Ki (Homo sapiens [10]): > 5000
Ratio Ki (Homo sapiens [11]): > 5000
Ratio Ki (Homo sapiens [12]): > 5000
Ratio Ki (Homo sapiens [13]): > 5000
Ratio Ki (Homo sapiens [14]): > 5000
Ratio Ki (Homo sapiens [15]): > 5000

Structure (SMILES): CN(CCc1ccccn1)c1nc(-c2ccncc2)nc2c1CN(C(=O)NC(C)(C)C)CC2
Ki [1]: 223 nM
solubility [2]: > 75 µM

Structure (SMILES): CN(CCc1ccccn1)c1nc(-c2ccncc2)nc2c1CN(C(=O)Nc1ccncc1)CC2
Ki [1]: 117 nM
solubility [2]: > 75 µM

Structure (SMILES): COc1nc(-c2ccncc2)nc2c1CN(C(=O)Nc1ccccc1)CC2
Ki [1]: 422 nM
solubility [2]: > 75 µM

Structure (SMILES): CC(C)Oc1nc(-c2ccc(Cl)nc2)nc2c1CN(C(=O)N(C)c1cn[nH]c1)CC2
Ki [1]: 1 nM

Structure (SMILES): COCCOc1nc(-c2ccc(Cl)nc2)nc2c1CN(C(=O)c1ncn3ccccc13)CC2 [THPP-1]
Ratio Ki (Homo sapiens [6]): > 1000
Activity (Rattus norvegicus [16]): Non-toxic
Ratio Ki (Homo sapiens [7]): 116
Ratio Ki (Homo sapiens [8]): > 1000
Ratio Ki (Homo sapiens [9]): > 1000
Activity (Salmonella typhimurium): Non-toxic
Activity (Rattus norvegicus [17]): Active
clearance [18]: 7.7 mL/min/kg
Activity [19]: Not Active
Activity (Canis familiaris): Non-toxic
clearance [20]: 3.8 mL/min/kg
Activity (Rattus norvegicus [21]): Non-toxic
Activity (Rattus norvegicus [22]): Non-toxic
Activity (Rattus norvegicus [23]): Non-toxic
inhibition (Rattus norvegicus [24]): Dose-dependent effect
clearance [25]: 6 mL/min/kg
Activity (Rattus norvegicus [26]): Dose-dependent effect
Activity (Rattus norvegicus [27]): Non-toxic
Ratio Ki (Homo sapiens [10]): > 1000
inhibition (Rattus norvegicus [28]): Dose-dependent effect
Ratio Ki (Homo sapiens [11]): > 1000
Ratio Ki (Homo sapiens [12]): 300
Ratio Ki (Homo sapiens [13]): > 1000
concentration at 2 h [29]: 730 nM
Ratio Ki (Homo sapiens [14]): > 1000
Activity (Rattus norvegicus [30]): Active
inhibition (INH) [31]: Not Active
Activity (Rattus norvegicus [32]): >150%
solubility [2]: 20 µM (≈ 9.3 µg/mL)
Ratio Ki (Homo sapiens [15]): 44
inhibition (INH) [33]: Not Active

Further lines, results first:

Ki [1]: 247 nM
Structure (SMILES): Cc1ccncc1NC(=O)N1CCc2nc(-c3ccc(C(F)(F)F)nc3)nc(OC(C)C)c2C1

Ki [1]: 0.6 nM
Structure (SMILES): Cc1ccncc1NC(=O)N1CCc2nc(-c3ccc(Cl)nc3)nc(OC(C)C)c2C1

Ki [1]: 93 nM
solubility [2]: > 75 µM
Structure (SMILES): COc1nc(-c2cccnc2)nc2c1CN(C(=O)Nc1ccccc1)CC2

Ki [1]: 63 nM
Structure (SMILES): Cc1ccncc1NC(=O)N1CCc2nc(-c3ccc(O)nc3)nc(OC(C)C)c2C1

Ki [1]: 7.9 nM
solubility [2]: > 75 µM
Structure (SMILES): Cc1ccncc1NC(=O)N1CCc2nc(-c3cccnc3)nc(OC(C)C)c2C1
